HTRA1 inhibitor: HTRA1 (human) protease inhibition; Q92743; recombinant HTRA1, FP-rhodamine activity-based probe, fluorescence polarization; inhibition, % at 5.96 µM; actives 0.5% (n = 340,000); AID 504803; in the data active = inhibition above about 36%;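 note: 0% = enzyme with DMSO and 100% = wells lacking enzyme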
ABHD4 inh: inhibitors of mouse ABHD4 | Q8VD66 | purified mABHD4, FP-Rh probe fluorescence polarization | inhibition, % at 8.92 µM | actives 0.54% (n = 370,000);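 active = inhibition exceeding the mean over every tested compound plus 3 SD, cut at about 30% in these data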;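 note: 0% = plate median of compound wells and 100% = S159A mutant with DMSO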
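assay system = mABHD4 protein | compound dosing = single nominal dose of 8.92 µM, 0.89% DMSO final | read-out basis = percent inhibition of probe binding, normalized to plate controls | schedule = Enzyme–compound pre-incubation 45 min, then probe 60 min, both 25 °C | detection = fluorescence polarization, excitation 525 nm, emission 598 nm, BODIPY TMR filters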
DDE Tn7 FP inh: disrupts Tn7 cyclic peptide binding to fibrin D-Dimer-E complex; actives 0.13% (n = 370,000); inhibition, % at 8.3 µM; P02675; FP displacement of FITC-Tn7 peptide from fibrin DD(E); 0% = median of compound wells per plate;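 active = inhibition above the mean of compounds falling within the control limits plus 3 SD of them, cut at about 14% in these data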;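 note: 0% = plate median of compound wells and 100% = 10 µM Aha-Tn7 peptide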
Target sequence (P02675 whole entry, looked up): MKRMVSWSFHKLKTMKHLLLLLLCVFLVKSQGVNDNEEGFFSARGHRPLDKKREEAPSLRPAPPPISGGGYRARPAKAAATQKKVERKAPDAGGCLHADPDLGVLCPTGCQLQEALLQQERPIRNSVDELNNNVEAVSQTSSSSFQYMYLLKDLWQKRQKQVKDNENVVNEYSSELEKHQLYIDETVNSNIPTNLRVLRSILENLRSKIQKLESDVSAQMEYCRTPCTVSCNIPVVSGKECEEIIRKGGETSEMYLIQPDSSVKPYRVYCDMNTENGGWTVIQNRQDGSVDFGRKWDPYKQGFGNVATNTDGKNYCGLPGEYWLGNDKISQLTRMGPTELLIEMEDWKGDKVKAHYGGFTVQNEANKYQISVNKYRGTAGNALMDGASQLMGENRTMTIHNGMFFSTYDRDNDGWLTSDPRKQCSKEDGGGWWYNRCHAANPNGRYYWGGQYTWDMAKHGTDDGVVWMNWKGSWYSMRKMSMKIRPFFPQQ
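Test system – human fibrin DD(E) · Times – 10 min preincubation, 3 h with tracer, room temperature · Detection – fluorescence polarization of the labelled Tn7 tracer · Measure – percent inhibition normalized to high-control wells · Benchmarks – high control wells with 10 µM unlabelled Aha-Tn7 peptide (full inhibition) · Repeats – singlicate testing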
TCR-CD3 inh: blocks the human TCR-CD3 interaction | TAMRA-labeled TCR probe fluorescence, biochemical | inhibition, % at 9.4 µM | actives 0.37% (n = 360,000) | AID 651800; in the data active = inhibition above about 19%;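 note: recombinant mutant TCR 2C K166C tagged with TAMRA read by polarization; 0% = receptor in buffer alone and 100% = receptor with positive control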
DDE Tn6 FP inh: disrupts Tn6 cyclic peptide binding to fibrin D-Dimer-E complex | inhibition, % at 8.3 µM | Fibrin DD(E) TRITC-Tn6 fluorescence polarization displacement | actives 0.21% (n = 370,000) | AID 720509;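 active = inhibition above a per-campaign cutoff: mean of compounds within control limits plus 3 SD, cut at about 15% in these data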;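 note: 0% = median of all compound wells on the plate and 100% = blocking peptide control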
DDE Tn6 FP ctr: DD(E)-Tn6 binding inhibition, counter-screen. shares compounds with DDE Tn6 FP inh. Fibrin DD(E), TRITC-Tn6 fluorescence polarization displacement; 0% = median of compound wells, not DMSO. inhibition, % at 8.3 µM. actives 2% (n = 680);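 active = inhibition above the mean of test compounds lying between the control limits plus 3 SD of those, cut at about 14% in these data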;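 note: 0% = median of compound wells and 100% = wells with Aha-Tn7 blocking peptide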
Tn6 DDE conf: confirmation of inhibitors of Tn6 binding to human fibrin DD(E) | shares compounds with DDE Tn6 FP inh | FP displacement of TRITC-Tn6 peptide from DD(E); 0% = per-plate median of test wells | inhibition, % at 8.3 µM | actives 10% (n = 680) | AID 720631;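 active = inhibition above the mean of compounds lying within the control limits plus 3 SD, cut at about 16% in these data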;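 note: 100% = high control wells holding a competing inhibitor peptide at 10 µM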
An asterisk follows results filed as active; x = no result given. Compounds with a hit are over-represented: about 1.3% of the library has one in this group of screens.

SMILES	HTRA1 inhibitor	ABHD4 inh	DDE Tn7 FP inh	TCR-CD3 inh	DDE Tn6 FP inh	DDE Tn6 FP ctr	Tn6 DDE conf
CCN1CCN(Cc2ccc(NC(=O)c3ccc(C)c(NC(=O)C(=O)c4c[nH]c5ccccc45)c3)cc2C(F)(F)F)CC1	-85	-35	0	8	-6	x	x
CC(C)(C)OC(=O)N/N=C/c1cccn1-c1ccc([N+](=O)[O-])cc1	4	6	-3	2	-2	x	x
CC(COc1ccccc1)CN1CCC(C(O)(c2ccccc2)c2ccccc2)CC1 (stereo unspecified)	x	3	4	x	5	x	x
CC1CCCN(CCCNC(=O)c2ccc3c(c2)N(Cc2cccc(Cl)c2)C(=O)c2ccccc2S3=O)C1 (stereo unspecified)	-19	-6	5	4	16*	-2	-5
O=C(COc1ccccc1)NC(=S)Nc1ccc2c(c1)Cc1ccccc1-2	4	-4	-12	6	2	x	x
CCC(C)c1ccccc1NC(=O)CN1CCN(C/C=C/c2ccccc2)CC1 (stereo unspecified)	5	-3	-4	4	16*	-5	-6
CC(C)CN1C(=O)[C@]2(CC(=O)N(C)C2c2ccccc2)c2cc(-n3cc(CO)nn3)ccc21 (stereo partly specified)	x	-4	-4	x	2	x	x
Nc1sccc1C(=O)c1ccccc1	x	13	3	-3	15*	1	0
CCOc1ccc(CCN2C(=S)N([C@@H](Cc3ccc(O)cc3)CN3CCCC3CN3C(=S)NC[C@@H]3Cc3ccc(O)cc3)C[C@@H]2CC(C)C)cc1 (stereo partly specified)	-75	-20	2	5	-8	x	x
Cc1c(CN2CCC(C(=O)Nc3ccc(Oc4ccccc4)nc3)CC2)cnn1C	0	2	-2	-3	15*	9	6
O=C(NNC(=O)c1ccc(=O)[nH]c1)c1ccc(NS(=O)(=O)c2cccs2)cc1	2	2	-8	-2	-4	x	x
NC(=O)C1=C[C@@H](C2CCCCC2)C[C@@H](OCCCCO)O1	4	4	0	0	4	x	x
COc1ccc2c(c1)[nH]c1c(=O)n(CCCn3ccnc3)cnc12	-1	3	7	-1	-9	x	x
COc1cccc(C(NC(C)=O)c2nc(-c3cccc(C#N)c3)cs2)c1 (stereo unspecified)	x	-1	-9	-6	0	x	x
O=C(NNC(=O)c1ccccc1OCc1ccccc1)c1ccccc1F	-2	8	4	4	10	x	x
COc1cc(OC)cc(C(=O)N(CN2CCCC2=O)c2ccccc2OC)c1	-5	3	4	-2	16*	2	2
CCN(Cc1ccncc1)C(=O)C(CO)c1ccccc1 (stereo unspecified)	3	3	3	7	20*	3	-8
CCOc1ccc(CSC(=N)N)cc1	1	0	0	0	-4	x	x
COc1cc(Cl)ccc1OCc1cc(C(=O)N2CCN(C)C(=O)[C@@H]2C)no1	2	-1	3	-1	4	x	x
Cc1ccc(-c2noc(CCCC(=O)N3CCOCC3)n2)cc1	-5	5	-2	6	0	x	x
NS(=O)(=O)c1ccc(N2CCN(C(=O)C3COc4ccccc4O3)CC2)nc1 (stereo unspecified)	1	6	0	6	18*	2	-5
O=C(NN=Cc1cccc(OCc2ccccc2)c1)c1cc(-c2ccc(Cl)cc2)n[nH]1	x	-69	-4	x	22*	2	-1
CC(C)CN1C(=O)[C@]2(CC(=O)N(C)C2c2ccccc2)c2cc(-n3cc(C4=CCCCC4)nn3)ccc21 (stereo partly specified)	x	4	-1	x	15*	8	7
CCCCCCCCN1C(=O)[C@@H](CC(=O)NCCC(C)C)C[C@@]2(C(=O)OC)C1=C[C@H](C(C)(C)C)O[C@@H]2C	x	3	-5	9	16*	2	-4
CS(=O)(=O)c1cccc(C(=O)Nc2ccccc2Cc2ccccc2)c1	-3	-4	-3	-2	16*	0	-3
SMILES	HTRA1 inhibitor	ABHD4 inh	DDE Tn7 FP inh	TCR-CD3 inh	DDE Tn6 FP inh	DDE Tn6 FP ctr	Tn6 DDE conf
Cc1cc(C)nc(SCCC(=O)Nc2ccccc2)n1	4	1	-10	-3	1	x	x
C#CCn1c(S(=O)(=O)Cc2ccccc2Cl)nc(-c2ccccc2)c1-c1ccccc1	-4	-8	-3	5	16*	12	8
c1ccc(-c2nc(-n3ccnc3)nc(-n3ccnc3)n2)cc1	-7	11	7	0	15*	2	-3
Cc1nc(C)c(C(=O)OCC(=O)Nc2ccccc2SCC#N)s1	-2	-1	-5	6	-3	x	x
COc1cc2cc3c(N)c(C(=O)NCc4ccco4)sc3nc2cc1OC	5	x	x	x	x	x	x
Cc1ccccc1-n1c(C)nnc1SCC(=O)N(C)C1CCS(=O)(=O)C1 (stereo unspecified)	-1	2	0	-3	19*	-2	-5
Oc1ccc(C[C@H]2CNC(=S)N2CC2CCCN2C[C@H](Cc2ccc(O)cc2)N2C[C@H](Cc3ccc(O)cc3)N(CC3CCCCCC3)C2=S)cc1 (stereo partly specified)	-74	-34	8	4	31*	-2	-1
CCCN1CCN(C(=O)Nc2ccc(OCC)cc2)CC1	3	2	-2	2	15*	-3	-2
Cc1ccc(C(=O)OC(C)C(=O)Nc2ccc(S(N)(=O)=O)cc2)cc1S(=O)(=O)N1CCOCC1 (stereo unspecified)	2	0	-3	7	-5	x	x
CCOc1ccc(S(=O)(=O)N(C)c2ccc(OCC(=O)Nc3nc(-c4cc(OC)ccc4OC)cs3)cc2)cc1	-36	-6	2	-10	-6	x	x
CC(=O)/C(N=Nc1cc(C)ccc1O)=C(\C)O	25	13	-7	10	-1	x	x
Cc1ccc2[nH]c(=O)c(-c3noc(C(C)C)n3)cc2c1	1	5	-2	3	17*	-1	-5
COC(=O)c1cccc(NC(=S)N2CCN(c3ccccc3F)CC2)c1	0	-4	4	3	18*	2	-8
Oc1ccc(C[C@H]2CNC(=S)N2C[C@H]2CCCN2C[C@H](Cc2ccccc2)N2C[C@H](Cc3ccc(O)cc3)N(CCc3ccccc3)C2=S)cc1	x	-38	3	6	17*	-2	-10
O=C(CN1CCN(C/C=C/c2ccccc2)CC1)NCc1ccccc1	1	-2	-5	5	-4	x	x

Source: PubChem (The Scripps Research Institute Molecular Screening Center)
